From paper PMC6368478 (ACS infectious diseases, 2018)

Key:
Sts-1HP [1] = target: T1, Sts-1HP (Homo sapiens, UniProt Q8TF42); assay: OMFP fluorescence phosphatase assay, 1,536-well HTS; type: biochemical; conditions: for Averaged Max. Response (%): LOPAC pilot screen, 5.8 μM nominal concentration, triplicate, OMFP substrate
[2] = read-out: Counterscreen IC50; compound added after NaOH stop, 10-point titration
Outline: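 Same reagents and protocol as the primary OMFP screen: Sts-1HP at 750 ng/mL final in 30 mM Tris HCl, 75 mM NaCl, 1 mM EDTA, 1 mM DTT; OMFP 50 μM final; 20 min at room temperature in the dark; stopped with NaOH (100 mM final). Test compound is added after the NaOH stop. Fluorescence read; 10-point 3-fold titration in triplicate. IC50 comes from a four-parameter sigmoidal fit with adjustable baseline.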

Sts-1HP W494L = Sts-1HP W494L (Homo sapiens, UniProt Q8TF42, W505L); assay: pNPP inhibition analysis of Sts-1HP mutant; type: biochemical
Outline: (§1)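 Mutant Sts-1HP is expressed in E. coli BL21(DE3) and purified. Assay uses 20 mM Tris (pH 7.5), 150 mM NaCl, 5 mM MgCl2 and 1 mM βME with varying pNPP, following pNP release at 405 nm. Initial rates (<10% completion) are measured at several fixed inhibitor concentrations, with controls for compound optical interference, in triplicate. Ki is derived from Km in the presence of inhibitor via a Lineweaver-Burk competitive fit.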

Sts-1HP [3] = target: T1, Sts-1HP; assay: pNPP absorbance phosphatase assay, inhibition analysis; type: biochemical; conditions: for Ki Ratio: Ki of construct / Ki of wild-type Sts-1HP, wild-type; for Mode of inhibition: double reciprocal plots, several inhibitor concentrations
SHP1 = SHP1 (Homo sapiens, UniProt P29350); assay: pNPP inhibition analysis, selectivity; type: biochemical; conditions: for Selectivity: more active against Sts-1 than SHP1: from Ki values, Table 4
Sts-1HP W494F = Sts-1HP W494F (Homo sapiens, UniProt Q8TF42, W505F); assay: pNPP inhibition analysis of Sts-1HP mutant; type: biochemical
Outline: as §1

PTP-1B = target: T2, PTP-1B (Homo sapiens, UniProt P18031); assay: pNPP inhibition analysis, selectivity; type: biochemical; conditions: for Selectivity: more active against Sts-1 than PTP1B: from Ki values, Table 4
T2 sequence (P18031 1-435): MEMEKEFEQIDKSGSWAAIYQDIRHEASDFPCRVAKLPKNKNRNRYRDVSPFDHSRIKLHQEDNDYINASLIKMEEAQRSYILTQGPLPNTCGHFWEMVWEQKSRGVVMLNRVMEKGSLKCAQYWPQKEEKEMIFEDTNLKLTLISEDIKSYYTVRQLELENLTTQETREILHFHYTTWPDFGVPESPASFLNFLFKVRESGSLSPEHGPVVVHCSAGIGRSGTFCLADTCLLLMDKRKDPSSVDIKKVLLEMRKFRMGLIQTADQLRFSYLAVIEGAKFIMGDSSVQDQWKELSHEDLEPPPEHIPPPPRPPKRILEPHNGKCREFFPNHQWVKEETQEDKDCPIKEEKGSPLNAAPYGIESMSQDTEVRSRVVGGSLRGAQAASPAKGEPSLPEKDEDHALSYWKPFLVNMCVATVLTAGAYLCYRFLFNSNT

Sts-1HP Y596L = Sts-1HP Y596L (Homo sapiens, UniProt Q8TF42, Y607L); assay: pNPP inhibition analysis of Sts-1HP mutant; type: biochemical
Outline: as §1

Sts-1HP Y596F = Sts-1HP Y596F (Homo sapiens, UniProt Q8TF42, Y607F); assay: pNPP inhibition analysis of Sts-1HP mutant; type: biochemical
Outline: as §1

Sts-1HP W494H = Sts-1HP W494H (Homo sapiens, UniProt Q8TF42, W505H); assay: pNPP inhibition analysis of Sts-1HP mutant; type: biochemical
Outline: as §1

Sts-1 = conditions: cited from earlier work

T1 sequence (Q8TF42 384-647 limits assumed): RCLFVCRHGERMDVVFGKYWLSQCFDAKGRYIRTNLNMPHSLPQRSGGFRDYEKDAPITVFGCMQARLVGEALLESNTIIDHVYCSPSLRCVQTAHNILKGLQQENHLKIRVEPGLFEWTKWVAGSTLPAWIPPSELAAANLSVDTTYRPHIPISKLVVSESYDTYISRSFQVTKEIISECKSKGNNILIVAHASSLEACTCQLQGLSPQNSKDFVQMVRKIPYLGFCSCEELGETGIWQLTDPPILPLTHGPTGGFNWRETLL
SHP1, sequence (P29350 whole entry): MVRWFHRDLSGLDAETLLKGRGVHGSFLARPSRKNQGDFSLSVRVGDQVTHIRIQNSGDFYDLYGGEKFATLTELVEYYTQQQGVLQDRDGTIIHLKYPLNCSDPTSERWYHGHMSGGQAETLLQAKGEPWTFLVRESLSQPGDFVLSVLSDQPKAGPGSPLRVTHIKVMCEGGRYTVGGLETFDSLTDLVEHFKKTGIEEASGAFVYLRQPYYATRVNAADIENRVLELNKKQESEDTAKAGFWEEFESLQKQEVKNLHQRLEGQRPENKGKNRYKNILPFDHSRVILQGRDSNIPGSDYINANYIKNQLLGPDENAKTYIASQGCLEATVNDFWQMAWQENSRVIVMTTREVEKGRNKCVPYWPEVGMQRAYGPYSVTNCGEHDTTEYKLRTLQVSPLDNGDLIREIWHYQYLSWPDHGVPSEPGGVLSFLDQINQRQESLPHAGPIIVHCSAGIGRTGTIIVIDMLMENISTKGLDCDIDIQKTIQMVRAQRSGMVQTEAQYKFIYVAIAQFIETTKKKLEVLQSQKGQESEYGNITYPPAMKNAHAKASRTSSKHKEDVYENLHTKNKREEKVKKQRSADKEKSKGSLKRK
Sts-1HP W494H, sequence (Q8TF42 384-647 W505H): as the sequence (Q8TF42 384-647 limits assumed) above, with W122H counted along it
Sts-1HP W494L, sequence (Q8TF42 384-647 W505L): as the sequence (Q8TF42 384-647 limits assumed) above, with W122L counted along it
Sts-1HP W494F, sequence (Q8TF42 384-647 W505F): as the sequence (Q8TF42 384-647 limits assumed) above, with W122F counted along it
Sts-1HP Y596L, sequence (Q8TF42 384-647 Y607L): as the sequence (Q8TF42 384-647 limits assumed) above, with Y224L counted along it
Sts-1HP Y596F, sequence (Q8TF42 384-647 Y607F): as the sequence (Q8TF42 384-647 limits assumed) above, with Y224F counted along it

Row | SMILES | Averaged Max. Response (%) (Sts-1HP [1]) | IC50 (Sts-1HP [1]) | IC50 [2] | further results
1 | NC(Cc1cc(O)c(O)cc1O)C(=O)O (racemic) [6-Hydroxy-DL-DOPA] | 64.86% |  |  | 
2 | O=C(O)C1=CC(=C(c2ccc(O)c(C(=O)O)c2)c2ccc(O)c(C(=O)O)c2)C=CC1=O [Aurintricarboxylic Acid] | 89.95% |  |  | 
3 | COc1cc(-c2ccc(/N=N/c3ccc4c(S(=O)(=O)O)cc(S(=O)(=O)O)c(N)c4c3O)c(OC)c2)ccc1/N=N/c1ccc2c(S(=O)(=O)O)cc(S(=O)(=O)O)c(N)c2c1O [Chicago Sky Blue] |  | 1 µM | > 14.5 µM | 
4 | Nc1c(/N=N/c2ccc(-c3ccc(/N=N/c4cc(S(=O)(=O)O)c5ccccc5c4N)cc3)cc2)cc(S(=O)(=O)O)c2ccccc12 [Congo Red] |  | 0.92 µM | > 14.5 µM | Ki (Sts-1HP W494L): 1.46 ± 0.13 µM; Ki (Sts-1HP [3]): 0.079 ± 0.02 µM; Ki Ratio (Sts-1HP [3]): 1; Mode of inhibition (Sts-1HP [3]): competitive inhibition; Ki (SHP1): 3.88 ± 0.59 µM; Selectivity: more active against Sts-1 than SHP1 (SHP1): ~50 fold; Ki (Sts-1HP W494F): 1.42 ± 0.32 µM; Ki (PTP-1B): 1.47 ± 0.34 µM; Selectivity: more active against Sts-1 than PTP1B (PTP-1B): approximately 20 fold; Ki (Sts-1HP Y596L): 0.94 ± 0.05 µM; Ki (Sts-1HP Y596F): 0.23 ± 0.02 µM; Ki (Sts-1HP W494H): 1.07 ± 0.03 µM
5 | CN(C)[C@@H]1C(O)=C(C(N)=O)C(=O)[C@@]2(O)C(O)=C3C(=O)c4c(O)ccc(Cl)c4[C@@H](O)[C@H]3C[C@@H]12 [Demeclocycline] |  | 4.7 µM | > 14.5 µM | 
6 | CN(N=O)c1cc(O)ccc1O [Dephostatin] | 43.47% |  |  | 
7 | C[C@H]1c2cccc(O)c2C(=O)C2=C(O)[C@]3(O)C(=O)C(C(N)=O)=C(O)[C@@H](N(C)C)[C@@H]3[C@@H](O)[C@@H]21 [Doxycycline] | 45.03% | 4.1 µM | > 14.5 µM | Ki (Sts-1HP W494L): 730 ± 40 µM; Ki (Sts-1HP [3]): 99 ± 19 µM; Ki Ratio (Sts-1HP [3]): 1; Mode of inhibition (Sts-1HP [3]): competitive inhibition; Selectivity: more active against Sts-1 than SHP1 (SHP1): more than 200 fold; Ki Doxycycline (SHP1; pNPP substrate): No Inhibition; Ki (Sts-1HP W494F): 1420 ± 110 µM; Selectivity: more active against Sts-1 than PTP1B (PTP-1B): more than 200 fold; Ki Doxycycline (PTP-1B; pNPP substrate): No Inhibition; Ki (Sts-1HP Y596L): 490 ± 50 µM; Ki (Sts-1HP Y596F): 390 ± 40 µM; Ki (Sts-1HP W494H): 1480 ± 90 µM
8 | Cc1cc(-c2ccc(/N=N/c3ccc4c(S(=O)(=O)O)cc(S(=O)(=O)O)c(N)c4c3O)c(C)c2)ccc1/N=N/c1ccc2c(S(=O)(=O)O)cc(S(=O)(=O)O)c(N)c2c1O [Evans Blue] |  | 3.1 µM | 23.6 µM | Ki (Sts-1HP [3]): 0.39 ± 0.11 µM
9 | CN(N=O)c1ccc(O)c(O)c1 [Methyl-3,4-Dephostatin] | 46.07% |  |  | 
10 | O=C(Nc1ccc(C(=O)Nc2ccc(C(=O)Nc3ccc(S(=O)(=O)O)c4cc(S(=O)(=O)O)cc(S(=O)(=O)O)c34)cc2)cc1)Nc1ccc(C(=O)Nc2ccc(C(=O)Nc3ccc(S(=O)(=O)O)c4cc(S(=O)(=O)O)cc(S(=O)(=O)O)c34)cc2)cc1 [NF-279] |  |  | > 29 µM | 
11 | CN(C)[C@@H]1C(O)=C(C(N)=O)C(=O)[C@@]2(O)C(O)=C3C(=O)c4c(O)cccc4[C@@](C)(O)[C@H]3[C@H](O)[C@@H]12 [Oxytetracyline] |  |  | > 14.5 µM | 
12 | Cc1nc(N=Nc2cc(S(=O)(=O)O)c3cc([N+](=O)[O-])cc(S(=O)(=O)O)c3c2)c(COP(=O)(O)O)c(C=O)c1O [PPNDS] |  |  | > 29 µM | 
13 | Nc1c(S(=O)(=O)O)cc(Nc2ccc(Nc3nc(Cl)nc(Nc4cccc(S(=O)(=O)O)c4)n3)c(S(=O)(=O)O)c2)c2c1C(=O)c1ccccc1C2=O [Reactive Blue 2] | 58.99% |  |  | 
14 | CN(C)[C@@H]1C(O)=C(C(N)=O)C(=O)[C@@]2(O)C(O)=C3C(=O)c4c(O)cccc4[C@@](C)(O)[C@H]3C[C@@H]12 [Tetracycline] |  | 1.9 µM | > 14.5 µM | Ki (Sts-1HP [3]): 199 ± 20 µM

The next lines start with results.

Row | Averaged Max. Response (%) (Sts-1HP [1]) | IC50 (Sts-1HP [1]) | SMILES | IC50 [2] | further results
15 | 44.44% |  | O=c1cc(O)cc(/C=C/c2ccc(O)c(O)c2)o1 [Hispidin] |  | 
16 | 57.45% |  | C[C@](N)(Cc1ccc(O)c(O)c1)C(=O)O [L-α-methyl DOPA] |  | 
17 |  | 1.8 µM | C=C1c2c(Cl)ccc(O)c2C(=O)C2=C(O)[C@]3(O)C(=O)C(C(N)=O)=C(O)[C@@H](N(C)C)[C@@H]3[C@@H](O)[C@H]12 [Meclocycline] | > 14.5 µM | 
18 |  | 0.67 µM | C=C1c2cccc(O)c2C(=O)C2=C(O)[C@]3(O)C(=O)C(C(N)=O)=C(O)[C@@H](N(C)C)[C@@H]3[C@@H](O)[C@H]12 [Methacycline] | > 14.5 µM | Ki (Sts-1HP [3]): 326 ± 35 µM
19 | 32.59% |  | CN(C)c1ccc(O)c2c1C[C@H]1C[C@H]3[C@H](N(C)C)C(O)=C(C(N)=O)C(=O)[C@@]3(O)C(O)=C1C2=O [Minocycline] |  | 
20 | 44.94% |  | O=c1c(O)c(-c2ccc(O)cc2O)oc2cc(O)cc(O)c12 [Morin] |  | 
21 |  | 17.6 µM | O=C1C(=NNc2ccc(S(=O)(=O)O)cc2)C(c2ccc([N+](=O)[O-])cc2)=NN1c1ccccc1 [PHPS1, 4-[2-[1,5-dihydro-3-(4-nitrophenyl)-5-oxo-1-phenyl-4H-pyrazol-4-ylidene]hydrazinyl]-benzenesulfonic acid] |  | Ki (Sts-1): 1 µM
